Compound activity deposited in PubChem BioAssay by several laboratories.
The list is not random: actives were taken first. Their share in the collection is about 4.1%.
KCC2 mod = KCC2 (human) Cl- transport modulation; Q9H2X9; KCC2 cells, thallium flux FluoZin-2 fluorescence; B-score of Tl+ flux slope (higher = more flux/activation; lower = inhibition) at 10 µM; hit rate 2.2% among 190,000; AID 1456;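 active = thallium flux slope and its plate-corrected score both differing from the plate sample mean at a set confidence after two filtering rounds, in either direction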;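 also: slope of fluorescence scaled to starting intensity during 10 to 20 s after thallium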
KCNQ1 act = potentiates or activates the human KCNQ1 potassium channel | hit rate 0.35% among 310,000 | AID 2648 | CHO-K1 KCNQ1, thallium flux FluxOR fluorescence; stronger effect = higher value | P51787 | B-score at 10 µM;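 active = fluorescence ratio B-score, a plate-corrected score, at least three library SD, with initial intensity B-score within 5 SD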
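Assay system: stable KCNQ1 CHO-K1 line; medium: assay buffer, equal DMSO in all wells; timing: 90 min dye loading and 20 min compound exposure, both at room temperature; technique: kinetic FluxOR thallium fluorescence, 10-s 1-Hz baseline, 110-s post-stimulus read; read-out basis: B score of baseline-normalized fluorescence ratio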
hERG rescue = compounds protecting human hERG from proarrhythmic drug block. Q12809. CHO-hERG, FluxOR thallium flux, dofetilide IC70 present. activation (rescue from dofetilide block), less the hit threshold, % at 10 µM. hit rate 0.51% among 310,000. AID 1511;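 active = activation above the mean of controls blocked by dofetilide plus 5 SD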;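 also: thallium influx through hERG after potassium depolarization seen as dye fluorescence rise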
KCNK3 inh = human KCNK3 channel inhibition, primary screen; hit rate 0.84% among 340,000; O14649; B-score at 10 µM; CHO-KCNK3 thallium flux, FluxOR fluorescence; stronger effect = lower value; AID 602410;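 active = B-score under library mean minus 4 SD, starting fluorescence ratio at most library mean plus 5 SD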;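 also: more negative B-score means stronger inhibition of thallium flux through KCNK3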
KCNQ1 block = blocks the human KCNQ1 potassium channel. CHO-K1 KCNQ1, FluxOR thallium flux fluorescence; stronger effect = higher value. B-score at 10 µM. hit rate 1.3% among 310,000. AID 2642;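 active = compounds whose thallium flux B-score, printed positive for inhibition, exceeds three library SD while starting fluorescence stays within three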;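 also: channel opened by potassium depolarization with thallium stimulus after 20 min compound exposure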
KCNK9 inh = human KCNK9 channel inhibition; Q9NPC2; HEK293 KCNK9, FluxOR thallium flux fluorescence; stronger effect = lower value; B-score at 10 µM; hit rate 1.2% among 310,000; AID 488922;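 active = ratio B-score over 3 SD below the library mean, with starting fluorescence within 5 SD of its mean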;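 also: negative B-score means less thallium flux so channel inhibition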
Target sequence (Q9NPC2 whole entry, looked up): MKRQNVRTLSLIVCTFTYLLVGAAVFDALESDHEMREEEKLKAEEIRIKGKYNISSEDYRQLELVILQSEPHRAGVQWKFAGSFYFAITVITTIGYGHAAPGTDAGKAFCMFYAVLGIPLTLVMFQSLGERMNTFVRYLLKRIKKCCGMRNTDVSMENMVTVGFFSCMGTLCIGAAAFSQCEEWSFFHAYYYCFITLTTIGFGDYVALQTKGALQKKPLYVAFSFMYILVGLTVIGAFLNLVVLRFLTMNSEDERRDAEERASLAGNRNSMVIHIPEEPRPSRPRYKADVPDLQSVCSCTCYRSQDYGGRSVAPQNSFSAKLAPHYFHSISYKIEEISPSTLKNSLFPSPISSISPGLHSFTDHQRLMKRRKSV
KCC2 secondary = KCC2 (human) modulation, secondary assay; shares compounds with KCC2 mod; HEK293-KCC2, thallium flux, FluoZin2 fluorescence; stronger effect = higher value; normalised thallium flux (F/F0 slope) at 10 µM; hit rate 15% among 3,700; AID 1713;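 active = thallium flux slope above the same plate's solvent-only control mean plus 3 SD; inconclusive = the two replicate wells disagree; inactive = no significant difference from solvent-only control wells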
KCC2 bumet counter = thallium flux despite bumetanide block in KCC2 cells, secondary assay 3 | shares compounds with KCC2 mod | HEK293-KCC2 + bumetanide/ouabain, thallium flux FluoZin2; stronger effect = higher value | normalized thallium flux at 10 µM | hit rate 49% among 3,700 | AID 1714;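 active = thallium entry rate above the same plate's blocked-transporter control wells by more than 3 SD; inconclusive = the two repeat wells disagree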;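 also: raw slope of fluorescence over initial fluorescence between 10 and 20 s after thallium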
KCC2 secondary2 = KCC2 (human) modulation, second secondary assay; hit rate 23% among 3,700; HEK293-KCC2, thallium flux FluoZin2 fluorescence; actives lie on both sides; F/F0 rise rate, 10–20 s post-thallium; shares compounds with KCC2 mod; normalized thallium flux at 10 µM;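 active = thallium flux slope more than 3 SD above or below the plate's solvent-only control mean, mostly below; inconclusive = the two repeat wells disagreed; inactive = no significant shift from solvent-only controls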;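 also: raw slope with 0.1% DMSO as baseline and bumetanide as block control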
HEK293 Tl flux = counter-screen for KCC2 modulators: effect in parental HEK293 cells. shares compounds with KCC2 mod. thallium flux FluoZin2, ouabain; baseline-ratio fluorescence slope, 10–20 s after thallium. thallium flux rate (normalised fluorescence) at 10 µM. hit rate 46% among 3,700;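 active = thallium flux rate significantly above the same plate's solvent-only control wells, beyond their mean plus 3 SD; inconclusive = the two replicate wells gave conflicting results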
KCC2 retest ouab = KCC2 (human) modulation, ouabain retest; raw Tl+ flux slope (below DMSO = inhibition, above = activation) at 10 µM; shares compounds with KCC2 mod; HEK293-KCC2, thallium flux FluoZin2 fluorescence; bidirectional: low = inhibitor, high = activator; hit rate 48% among 3,700;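 active = thallium flux slope beyond 3 SD from same-plate DMSO control mean in most replicates, usually higher, sometimes lower; inconclusive = repeat tests gave conflicting results; inactive = no significant difference from controls in most replicates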;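 also: slope of initial-normalized fluorescence between seconds 10 and 20 after thallium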
HEK counter2 = counter-screen for KCC2 modulators: effect in parental HEK293 cells | shares compounds with KCC2 mod | thallium flux FluoZin-2 fluorescence slope | thallium flux slope at 10 µM | hit rate 33% among 3,700 | AID 1718;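 active = thallium flux slope above the same plate's solvent-control mean plus 3 SD in both duplicate wells; inconclusive = duplicate wells that disagreed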;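 also: run without ouabain in cells lacking the KCC2 cotransporter; slope of fluorescence scaled to its starting value between 10 and 20 s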
KCNQ1 inh valid = reconfirmed blocker of the human KCNQ1 potassium channel; shares compounds with KCNQ1 block; hit rate 93% among 1,600; inhibition, % at 10 µM; KCNQ1 cell line, FluxOR thallium flux fluorescence;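 active = primary screen active, with duplicate mean exceeding buffer control mean plus 3 SD of buffer wells, cut at about 28% in these data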;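 also: 0% = buffer control ratio and 100% = XE991 inhibitor control ratio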
CHO KCNQ1 ctr = counter-screen for KCNQ1 inhibitors: effect in parental CHO cells. hit rate 21% among 1,600. parental CHO-K1, FluxOR thallium flux fluorescence ratio; stronger effect = lower value; zero means no signal rise above baseline. AID 588366. shares compounds with KCNQ1 block. fluorescence ratio (Tl flux) at 10 µM;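 active = mean of duplicate thallium-flux fluorescence ratios in parental host cells more than 5 SD below the buffer control mean, cut at about 0.38 in these data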;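 also: ratio is peak minus minimum fluorescence divided by baseline fluorescence; actives read low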
KCNQ2 spec = KCNQ1 inhibitor that also blocks rat KCNQ2 channel | AID 651746 | inhibition, % at 10 µM | shares compounds with KCNQ1 block | KCNQ2 cells, FluxOR thallium flux fluorescence | hit rate 71% among 1,600;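 active = mean percent inhibition of the KCNQ2 thallium signal more than 5 SD above the buffer-only control wells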;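 also: KCNQ2 expressed in CHO cells; 0% = buffer control wells and 100% = XE-991 inhibitor control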
KCNQ1 KCNE1 spec = selectivity of KCNQ1 inhibitors: inhibition of human KCNQ1/KCNE1 channel | AID 652147 | inhibition, % at 10 µM | hit rate 77% among 1,600 | KCNQ1/KCNE1 cells, FluxOR thallium flux fluorescence | shares compounds with KCNQ1 block;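 active = mean percent inhibition of duplicate wells above the buffer-only control mean plus 3 SD of those controls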;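 also: 0% = buffer only wells and 100% = XE-991 inhibitor control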
KCNK9 inh conf = confirmation of human KCNK9 potassium channel inhibitors | shares compounds with KCNK9 inh | HEK293 KCNK9 cells, FluxOR thallium flux fluorescence | inhibition, % at 10 µM | hit rate 43% among 4,900 | AID 492992;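 active = thallium signal inhibited by more than 5 SD of the compound-free buffer control wells, on both duplicate plates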;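 also: 0% = assay buffer control wells without compound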
Kir21 sel = selectivity of KCNK9 modulators against mouse Kir2.1; shares compounds with KCNK9 inh; Kir2.1 cells, FluxOR thallium flux fluorescence; inhibition, % at 10 µM; hit rate 4% among 4,900; AID 492993;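 active = thallium signal drop more than 5 SD beyond the mean of the no-compound control wells, seen in both duplicate plates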;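 also: signal is fluorescence rise after thallium addition divided by baseline fluorescence; plate controls were assay buffer only for no effect and full block by chlorpromazine control for full effect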
Target sequence (P35561 whole entry, looked up): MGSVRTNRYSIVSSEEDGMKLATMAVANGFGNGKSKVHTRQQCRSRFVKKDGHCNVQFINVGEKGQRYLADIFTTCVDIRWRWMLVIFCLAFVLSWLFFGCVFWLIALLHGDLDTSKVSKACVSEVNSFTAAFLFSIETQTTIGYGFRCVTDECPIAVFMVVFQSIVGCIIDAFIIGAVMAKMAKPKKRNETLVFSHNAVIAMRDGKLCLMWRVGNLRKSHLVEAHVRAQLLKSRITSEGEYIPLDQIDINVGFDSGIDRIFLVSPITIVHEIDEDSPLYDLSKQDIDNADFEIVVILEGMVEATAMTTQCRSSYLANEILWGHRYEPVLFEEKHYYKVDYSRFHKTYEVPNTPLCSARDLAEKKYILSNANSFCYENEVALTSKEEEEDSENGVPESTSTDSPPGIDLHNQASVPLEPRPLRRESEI
KCNK9 uninduced = non-induced cell nonspecific activity of KCNK9 modulators | hit rate 40% among 4,900 | non-induced KCNK9-HEK293, FluxOR thallium flux | inhibition, % at 10 µM | AID 492997 | shares compounds with KCNK9 inh;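 active = thallium signal drop beyond 5 SD of the untreated control mean, on both duplicate plates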;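 also: plate controls were buffer only IC0 wells for no effect and SID17386958 at its maximal inhibitory level for full effect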
Active calls of the source: *; i = inactive; u = inconclusive; x = no result shown; + = active, no number.

SMILES	KCC2 mod	KCNQ1 act	hERG rescue	KCNK3 inh	KCNQ1 block	KCNK9 inh	KCC2 secondary	KCC2 bumet counter	KCC2 secondary2	HEK293 Tl flux	KCC2 retest ouab	HEK counter2	KCNK9 inh conf	Kir21 sel	KCNK9 uninduced	others
Cc1ccc(/C=C2\S/C(=N/S(=O)(=O)c3cccs3)NC2=O)cc1	5.7*	i	-12	i	i	i	0.0067	0.016*	0.03	0.014*	u	0.016*	i	i	i
COc1ccc(-c2csc(NC(=O)c3ccccc3NS(=O)(=O)c3ccc(F)c(F)c3)n2)cc1	-4.6*	i	-30	i	6*	-6.8*	0.0052*	0.011*	0.033	u	0.011*	0.011	x	x	x	KCNQ1 inh valid=64*;CHO KCNQ1 ctr=0.53;KCNQ2 spec=i;KCNQ1 KCNE1 spec=92%*
COc1ccc(C2=NS(=O)(=O)N(C)C(C(=O)Nc3ccc(F)cc3F)=C2)cc1	x	i	-12	i	i	i	x	x	x	x	x	x	x	x	x
Cc1[nH][nH]c(=O)c1C(c1ccc(-c2ccc(C(=O)O)cc2)o1)c1c(C)[nH][nH]c1=O	-0.16	x	x	i	x	x	x	x	x	x	x	x	x	x	x
C/C(=N\NC(=O)c1ccccc1O)C1C(=O)c2ccccc2C1=O	-3.8*	i	-31	i	11*	i	0.0069	0.0055	0.029	u	0.015*	0.009	i	i	24%*
N#Cc1nc(Cc2cccc3ccccc23)oc1NCc1ccco1	x	i	-11	i	i	-11*	u	0.0049	u	u	0.014*	0.011	40%*	i	38%*
Cc1nc(Nc2ccc(Cl)cc2Cl)sc1C(=O)Nc1ccccc1	3.7*	i	-6	i	i	i	0.017	0.0046	0.027	0.0072	0.016	0.01	i	i	i
COC(=O)c1ccc(NC(=S)NC2CCCCC2)cc1	x	i	-21	i	i	i	x	x	x	x	x	x	x	x	x
CC(NC(C(=O)c1ccccc1)c1ccccc1)c1ccccc1 (configuration not stated)	x	x	x	i	x	x	x	x	x	x	x	x	x	x	x
COc1ccc(NS(=O)(=O)c2cc(NC(=O)c3ccc(=O)[nH]n3)ccc2C)cc1	x	x	x	i	x	x	x	x	x	x	x	x	x	x	x
CC1Cc2ccccc2N1C(=O)/C=C/c1cccc(F)c1 (configuration not stated)	-4.4*	i	-19	i	i	i	0.0065	0.0051	0.023*	0.0071	0.015*	0.01	i	i	i
CCc1ccc(OCCNC(=O)c2ccccc2SCc2ccccc2)cc1	x	i	-7	i	7*	i	0.0082	u	0.024*	0.0038	0.015*	0.011	i	i	37%*
Cc1[nH]n(-c2ccccc2)c(=O)c1C(=O)c1cccc(F)c1	0.54	i	-5	i	i	i	x	x	x	x	x	x	x	x	x
COc1ncnc(OC)c1S(=O)(=O)Nc1ccc(C(F)(F)F)cc1	x	i	-4	i	i	i	x	x	x	x	x	x	x	x	x
CC(=O)Nc1cccc(OCC(=O)Nc2sccc2C(N)=O)c1	-0.33	i	-5	i	i	i	x	x	x	x	x	x	x	x	x
COC(=O)CC1(C(=O)OC)Oc2ccc(Br)cc2C(=O)N1c1ccc(Br)cc1Cl (configuration not stated)	-0.96	i	-5	i	i	i	x	x	x	x	x	x	x	x	x
CCOC(=O)c1c(C)[nH]c(C(=O)COC(=O)C2(C)CC2(Cl)Cl)c1C (configuration not stated)	x	i	-7	i	i	-17*	0.0072	0.0042	0.028	0.0073	0.017	0.01	i	i	i
O=[N+]([O-])c1ccc(Sc2cccc[n+]2[O-])c2nonc12	8.4*	i	-52	-14*	18*	-16*	0.0096	0.023*	0.03	0.015*	0.023	u	74%*	66%*	78%*	KCNQ1 inh valid=140*;CHO KCNQ1 ctr=0.26*;KCNQ2 spec=i;KCNQ1 KCNE1 spec=+
Cc1ccc(C(=O)Nc2ccc(Cc3ccncc3)cc2)cc1[N+](=O)[O-]	-1.7	i	-8	i	i	i	x	x	x	x	x	x	i	i	i
Cc1nnc(SCc2ccc(Cl)cc2)nc1/C=C/N(C)C	-1.4	i	-12	i	i	i	x	x	x	x	x	x	i	i	i
COc1ccccc1/C=C/C=N/n1c(-c2ccc(Cl)cc2)n[nH]c1=S	13*	i	-6	i	i	i	0.0092	0.023*	0.03	0.011*	0.031*	u	i	i	i
